The term MIC denotes the lowest concentration found to suppress growth.

The nature of data set [1]: Selectivity index, ratio of IC50 for human MONO-MAC-6 cells to MIC for multidrug-resistance Mycobacterium tuberculosis A8. To be noted: read-out: Selectivity Index. The data set is classed as toxicity.
Data set [2] relates to Mycobacterium tuberculosis. Briefly: Antimycobacterial activity against multidrug-resistance Mycobacterium tuberculosis A8 after 28 days by serial dilution method. Format: functional. To be noted: for MIC: Mycobacterium tuberculosis, A8, 672 h. A digest of the protocol:
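Serial dilution in in-house Sula semisynthetic medium, pH 6.5. Compounds added as DMSO solutions at 10 doses, final 0.05–100 µg/mL. Incubation at 37 °C, 7 days for M. abscessus and 28 days for M. tuberculosis strains. MIC taken as the lowest concentration giving visible growth inhibition, confirmed by CFU on drug-free Löwenstein-Jensen medium after further equal incubation. Repeated at least twice.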

Data set [3] has as its system Mycobacterium tuberculosis. Briefly: Antimycobacterial activity against INH/RIF/rifabutine/streptomycin-resistance Mycobacterium tuberculosis 9449/2006 after 14 days by microbroth dilution method. The data set is classed as functional. To be noted: 9449/2006, 336 h. A digest of the protocol:
(§1)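 Micromethod MIC in Sula semisynthetic medium, pH 6.5. Incubation at 37 °C, read at 14 and 21 days. MIC taken as the lowest concentration giving complete inhibition of mycobacterial growth.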

Data set [4] in a line: Selectivity index, ratio of IC50 for human MONO-MAC-6 cells to MIC for INH/RIF/rifabutine/streptomycin/ethambutol/ofloxacin/gentamicin/amikacin-resistance Mycobacterium tuberculosis Praha 131 after 21 days. Format: toxicity. To be noted: read-out: Selectivity Index.
Data set [5] in a line: Selectivity index, ratio of IC50 for human MONO-MAC-6 cells to MIC for INH/RIF/rifabutine/streptomycin-resistance Mycobacterium tuberculosis 9449/2006 after 21 days. The data set is classed as toxicity. To be noted: read-out: Selectivity Index.
For data set [6], the system named is Mycobacterium tuberculosis. Description: Antimycobacterial activity against INH/RIF/rifabutine/streptomycin/ethambutol/ofloxacin/gentamicin/amikacin-resistance Mycobacterium tuberculosis Praha 131 after 14 days by microbroth dilution method. To be noted: Praha 131, 336 h. Format: functional. In short, it runs like this:
as §1
Background: In broth dilution the organism is exposed to a series of concentrations in liquid medium.

Data set [7] has as its system Mycobacterium tuberculosis. Description: Antimycobacterial activity against INH/RIF/rifabutine/streptomycin/ethambutol/ofloxacin/gentamicin/amikacin-resistance Mycobacterium tuberculosis Praha 131 after 21 days by microbroth dilution method. To be noted: Praha 131, 504 h. Format: functional. In short, it runs like this: as §1
Data set [8] concerns Mycobacterium tuberculosis. Description: Antimycobacterial activity against INH/RIF/rifabutine/streptomycin-resistance Mycobacterium tuberculosis 9449/2006 after 21 days by microbroth dilution method. To be noted: 9449/2006, 504 h. Format: functional. A digest of the protocol:
as §1

SMILES strings stand for the structures. Values after ≈ are worked out from the molar mass of the structure shown.

Regarding `O=C(Oc1ccc(Br)cc1C(=O)Nc1ccc(Cl)c(Cl)c1)c1cnc(Cl)cn1`, the selectivity ratio in data set [1] turned out to be 2.9. In data set [2], this molecule displayed an Activity of 11 CFU and an MIC of 2 µM (≈ 1 µg/mL).

`O=C(NCCCCl)Oc1ccc(Cl)cc1C(=O)Nc1ccc(C(F)(F)F)cc1`: the MIC in data set [3] was 1 µM (≈ 0.435 µg/mL); in data set [2], 1.2 µM (≈ 0.522 µg/mL); in data set [6], 1 µM (≈ 0.435 µg/mL); in data set [7], 2 µM (≈ 0.87 µg/mL); in data set [8] it was 2 µM (≈ 0.87 µg/mL). Moreover, the selectivity ratio in data set [1] was 7.3. The selectivity ratio at 504 h in data set [4] and in data set [5] was 4.4 throughout. Also, in data set [2], the Activity is on record as 0 CFU.

For `O=C(Nc1ccc(Cl)c(Cl)c1)c1cc(Cl)ccc1O`, the selectivity ratio in data set [1] came out at 2.3. Further, in data set [2], the Activity is 8 CFU and the minimal inhibitory concentration (MIC) is 1.6 µM (≈ 0.507 µg/mL).

For the molecule `O=C(NCCCCl)Oc1ccc(Br)cc1C(=O)Nc1ccc(C(=O)c2ccccc2)cc1`, the selectivity ratio in data set [1] was determined as 6.6. In data set [2], the Activity was 1 CFU and 1.9 µM (≈ 0.98 µg/mL) was the least that counted as inhibitory (MIC).

Consider `O=C(NCCCl)Oc1ccc(Cl)cc1C(=O)Nc1ccc(C(=O)c2ccccc2)cc1`, for which, in data set [1], the selectivity ratio came out at 3.5. In data set [2], this molecule showed an Activity of 21 CFU and an MIC of 10.9 µM (≈ 4.98 µg/mL).

`O=C(Nc1ccc(Cl)c(Cl)c1)c1cc(Br)ccc1O`: in data set [1], the selectivity ratio was found to be 1.3. In data set [2], this molecule gave an Activity of 0 CFU and an MIC of 2.8 µM (≈ 1.01 µg/mL).

In the case of `O=C(c1ccccc1)c1ccc(NC(=O)c2cc(Cl)ccc2O)cc1`, the selectivity ratio in data set [1] came out at 3.4. In data set [2], this molecule displayed an Activity of 50 CFU and an MIC of 14.2 µM (≈ 5 µg/mL).

With `O=C(NCCCCl)Oc1ccc(Br)cc1C(=O)Nc1ccc(C(F)(F)F)cc1`, the minimum inhibitory concentration (MIC) is 1 µM (≈ 0.48 µg/mL) in data set [3]; 1 µM (≈ 0.48 µg/mL) in data set [2]; 1 µM (≈ 0.48 µg/mL) in data set [6]; 2 µM (≈ 0.959 µg/mL) in data set [7]; 2 µM (≈ 0.959 µg/mL) in data set [8]. Further, the selectivity ratio in data set [1] was 5.7. Further, the selectivity ratio at 504 h in data set [4] and in data set [5] was 2.9 in each case. The molecule also returned an Activity in data set [2] of 0 CFU.

For `CCCNC(=O)Oc1ccc(Cl)cc1C(=O)Nc1ccc(Cl)c(Cl)c1`, the MIC in data set [3] is 1 µM (≈ 0.402 µg/mL); in data set [2], 1.3 µM (≈ 0.522 µg/mL); in data set [6], 1 µM (≈ 0.402 µg/mL); in data set [7], 1 µM (≈ 0.402 µg/mL); in data set [8], 1 µM (≈ 0.402 µg/mL). In data set [1], the selectivity ratio was 5.4. The selectivity ratio at 504 h in data set [4] and in data set [5] was 7 in each case. Moreover, in data set [2], the Activity was found to be 2 CFU.

As to `O=C(NCCCl)Oc1ccc(Cl)cc1C(=O)Nc1ccc(Cl)c(Cl)c1`, the selectivity ratio in data set [1] came to 1.9. Further, in data set [2], the Activity is recorded as 0 CFU and the MIC was 2.4 µM (≈ 1.01 µg/mL).

With `O=C(NCCCl)Oc1ccc(Br)cc1C(=O)Nc1ccc(Cl)c(Cl)c1`, the MIC in data set [3] was determined as 1 µM (≈ 0.467 µg/mL); in data set [2] it was 2.2 µM (≈ 1.03 µg/mL); in data set [6], 1 µM (≈ 0.467 µg/mL); in data set [7], 2 µM (≈ 0.933 µg/mL); in data set [8], 2 µM (≈ 0.933 µg/mL). Besides, the selectivity ratio in data set [1] came to 3.1. For the same molecule, the selectivity ratio at 504 h in data set [4] and in data set [5] was 3.5 each time. In data set [2], this molecule came in with an Activity of 0 CFU.

As to `O=C(Oc1ccc(Br)cc1C(=O)Nc1ccc(C(F)(F)F)cc1)c1cnccn1`, the MIC in data set [7] and in data set [8] was 0.5 µM (≈ 0.233 µg/mL) throughout.

On to `O=C(Oc1ccc(Cl)cc1C(=O)Nc1ccc(Cl)c(Cl)c1)c1cnc(Cl)cn1`, for which the MIC in data set [3] is 1 µM (≈ 0.457 µg/mL); in data set [2] it was 4.4 µM (≈ 2.01 µg/mL); in data set [6], 1 µM (≈ 0.457 µg/mL); in data set [7] it was 2 µM (≈ 0.914 µg/mL); in data set [8], 2 µM (≈ 0.914 µg/mL). Also, the selectivity ratio in data set [1] came out at 2.3. Further, the selectivity ratio at 504 h in data set [4] and in data set [5] was 5.1 in each case. The molecule also gave an Activity in data set [2] of 0 CFU.

As for `O=C(Oc1ccc(Br)cc1C(=O)Nc1ccc(C(F)(F)F)cc1)c1cnc(Cl)cn1`, the MIC amounted to 1 µM (≈ 0.501 µg/mL) in data set [3]; 2 µM (≈ 1 µg/mL) in data set [2]; 2 µM (≈ 1 µg/mL) in data set [6]; 2 µM (≈ 1 µg/mL) in data set [7]; 2 µM (≈ 1 µg/mL) in data set [8]. Also, the selectivity ratio in data set [1] came to 0.6. Further, the selectivity ratio at 504 h in data set [4] and in data set [5] was 0.6 each time. The Activity in data set [2] is listed as 22 CFU.

For the molecule `O=C(NCCCl)Oc1ccc(Br)cc1C(=O)Nc1ccc(C(F)(F)F)cc1`, the MIC in data set [3] was found to be 1 µM (≈ 0.466 µg/mL); in data set [2], 1.1 µM (≈ 0.512 µg/mL); in data set [6], 1 µM (≈ 0.466 µg/mL); in data set [7], 2 µM (≈ 0.931 µg/mL); in data set [8], 2 µM (≈ 0.931 µg/mL). Besides, the selectivity ratio in data set [1] turned out to be 8.5. In addition, the selectivity ratio at 504 h in data set [4] and in data set [5] was 4.7 each time. Moreover, in data set [2], the Activity was found to be 9 CFU.

Take `O=C(Oc1ccc(Cl)cc1C(=O)Nc1ccc(Cl)c(Cl)c1)c1cnccn1`: the MIC in data set [7] was 0.125 µM (≈ 0.0528 µg/mL); in data set [8], 0.25 µM (≈ 0.106 µg/mL).

For the molecule `O=C(O)c1cnc(Cl)cn1`, the MIC in data set [2] was greater than 633 µM.

In the case of `O=C(c1ccccc1)c1ccc(NC(=O)c2cc(Br)ccc2O)cc1`, the selectivity ratio in data set [1] was determined as 1.7. In data set [2], the Activity is 1 CFU and 12.7 µM (≈ 5.03 µg/mL) was the least that counted as inhibitory (MIC).

For `O=C(Oc1ccc(Cl)cc1C(=O)Nc1ccc(C(F)(F)F)cc1)c1cnc(Cl)cn1`, the MIC in data set [3] is 1 µM (≈ 0.456 µg/mL); in data set [2], 1.1 µM (≈ 0.502 µg/mL); in data set [6] it was 1 µM (≈ 0.456 µg/mL); in data set [7], 1 µM (≈ 0.456 µg/mL); in data set [8], 2 µM (≈ 0.912 µg/mL). The selectivity ratio in data set [1] was determined as 1. Besides, the selectivity ratio at 504 h in data set [4] turned out to be 1.1; in data set [5], 0.6. In data set [2], this molecule showed an Activity of 1 CFU.

As for `O=C(Nc1ccc(C(F)(F)F)cc1)c1cc(Br)ccc1O`, the selectivity ratio in data set [1] was 2.7. In data set [2], this molecule showed an Activity of 0 CFU and a minimum inhibitory concentration (MIC) of 2.8 µM (≈ 1.01 µg/mL).

For `O=C(Nc1ccc(C(F)(F)F)cc1)c1cc(Cl)ccc1O`, in data set [2], the Activity was 0 CFU and the MIC is 1.6 µM (≈ 0.505 µg/mL).

In data set [2], `NNC(=O)c1ccncc1` [ISONIAZID] returned an Activity of 12 CFU and an MIC of 7.3 µM (≈ 1 µg/mL).

Regarding `O=C(NCCCl)Oc1ccc(Cl)cc1C(=O)Nc1ccc(C(F)(F)F)cc1`, the MIC was found to be 0.5 µM (≈ 0.211 µg/mL) in data set [3]; 1.2 µM (≈ 0.505 µg/mL) in data set [2]; 1 µM (≈ 0.421 µg/mL) in data set [6]; 2 µM (≈ 0.842 µg/mL) in data set [7]; 1 µM (≈ 0.421 µg/mL) in data set [8]. Moreover, the selectivity ratio in data set [1] worked out at 6.3. The selectivity ratio at 504 h stood at 3.8 in data set [4] and 7.6 in data set [5]. Further, the Activity in data set [2] was 0 CFU.

On to `O=C(NCCCCl)Oc1ccc(Br)cc1C(=O)Nc1ccc(Cl)c(Cl)c1`, for which the MIC in data set [3] was 1 µM (≈ 0.481 µg/mL); in data set [2] it was 1 µM (≈ 0.481 µg/mL); in data set [6] it was 1 µM (≈ 0.481 µg/mL); in data set [7] it was 1 µM (≈ 0.481 µg/mL); in data set [8], 2 µM (≈ 0.961 µg/mL). The selectivity ratio in data set [1] is 9.5. The values for the selectivity ratio at 504 h in data set [4] and in data set [5] were 9.5 and 4.8, respectively. For the same molecule, the Activity in data set [2] was 2 CFU.

Take `O=C(NCCCCl)Oc1ccc(Cl)cc1C(=O)Nc1ccc(Cl)c(Cl)c1`: the selectivity ratio in data set [1] was found to be 2.1. Also, in data set [2], the Activity was 1 CFU and the lowest concentration to inhibit growth (MIC) was 1.2 µM (≈ 0.523 µg/mL).

Regarding `O=C(Oc1ccc(Cl)cc1C(=O)Nc1ccc(C(F)(F)F)cc1)c1cnccn1`, the MIC in data set [7] is 1 µM (≈ 0.422 µg/mL); in data set [8] it was 0.5 µM (≈ 0.211 µg/mL).

With `O=C(NCCCCl)Oc1ccc(Cl)cc1C(=O)Nc1ccc(C(=O)c2ccccc2)cc1`, in data set [1], the selectivity ratio was 0.8. Further, in data set [2], the Activity was found to be 0 CFU and 21.3 µM (≈ 10 µg/mL) was the least that counted as inhibitory (MIC).

Turning to `CCCNC(=O)Oc1ccc(Cl)cc1C(=O)Nc1ccc(C(=O)c2ccccc2)cc1`, the selectivity ratio in data set [1] was found to be 1.6. In data set [2], this molecule returned an Activity of 6 CFU and an MIC of 11.5 µM (≈ 5.02 µg/mL).

`O=C(NCCCl)Oc1ccc(Br)cc1C(=O)Nc1ccc(C(=O)c2ccccc2)cc1`: in data set [1], the selectivity ratio turned out to be 1.2. In data set [2], this molecule had an Activity of 0 CFU and an MIC of 20 µM (≈ 10 µg/mL).

The values are drawn from ChEMBL document CHEMBL3612041, “Combating highly resistant emerging pathogen Mycobacterium abscessus and Mycobacterium tuberculosis with novel salicylanilide esters and carbamates” (Eur J Med Chem, 2015).
